Measurements from ChEMBL document CHEMBL1145824, “Simplified discodermolide analogues: synthesis and biological evaluation of 4-epi-7-dehydroxy-14,16-didemethyl-(+)-discodermolides as microtubule-stabilizing agents” (J Med Chem, 2003).

Columns and labels:
[1] = Percent competition for binding to preformed microtubules by 4 uM as against 2 uM of 3[H]paclitaxel; format: functional
How it was run: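 Microtubules preformed from 2 µM bovine brain tubulin with 20 µM ddGTP in monosodium glutamate, 30 min at 37 °C. Then 2 µM [3H]paclitaxel plus 4 µM agent (final concentrations) was added for 30 min at 37 °C. Samples were centrifuged at 14000 rpm for 20 min at room temperature, and supernatant radioactivity was counted. Bound = total minus free, normalized to the no-inhibitor control.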

2008 = assay: Inhibitory concentration against 2008 (ovarian) cells; format: functional; details: Homo sapiens
How it was run: (§1)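 Cells plated at 500-2000/well, allowed to attach and grow 48 h, then exposed continuously for 72 h to vehicle (4% DMSO) or agent. Initial screen at 5-fold dilutions; GI50 then set by a repeat screen of five 2-fold dilutions centred on the estimate, in quadruplicate. A time-zero plate was included. Cell number was read by MTS/phenazine methanesulfonate absorbance (490 minus 630 nm). Values are means ± SD, N=4.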

[2] = Inhibitory concentration against […] (breast) cells; format: functional; details: Homo sapiens; how it was run: as §1
tubulin (Bos taurus) = assay: Percent assembly of bovine brain tubulin induced by compound at 10 uM versus that caused by 10 uM paclitaxel
PC-3 = assay: Inhibitory concentration against PC3 (prostate) cells; format: functional; details: Homo sapiens; how it was run: as §1
A549 = assay: Antiproliferative potency determined as inhibitory concentration against A549 cells; format: functional, cell-based; details: Homo sapiens
How it was run: (§2)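 MTS growth-inhibition assay. Cells seeded at 500-2000/well, attached and grown 48 h, then given agent or vehicle (4% DMSO) for 72 h continuous exposure. A time-zero plate was read. Initial 5-fold dilution screen, then 2-fold dilutions (five concentrations) centred on the estimated GI50, in quadruplicate. Read-out A490 minus A630 with phenazine methanesulfonate as electron acceptor. Mean ± SD, N = 4 over 10 concentrations.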

[3] = Antiproliferative potency determined as inhibitory concentration against MG63 cells; format: functional, cell-based; details: Homo sapiens, MG-63; how it was run: as §2

| Structure (SMILES) | Activity [1] [%] | GI50 2008 [nM] | GI50 [2] [nM] | Activity (tubulin (Bos taurus)) [%] | GI50 (PC-3) [nM] | IC50 (A549) [nM] | IC50 [3] [nM] |
| --- | --- | --- | --- | --- | --- | --- | --- |
| CCCCCC(C)(C)[C@H](OC(N)=O)[C@@H](C)[C@H](O)CC/C=C\C(C)[C@@H](O)[C@@H](C)/C=C\CC[C@@H]1O[C@@H](OC)[C@H](C)[C@@H](OCOC)[C@@H]1C (stereo partly drawn) | 15 | 42000 | 23000 | 9 | 38000 | – | – |
| C=C/C=C\C(C)C(OC(N)=O)[C@@H](C)[C@H](O)[C@@H](C)C/C=C\C(C)[C@@H](O)[C@@H](C)/C=C\C(O)C[C@@H]1OC(=O)C(C)[C@@H](O)[C@H]1C (stereo partly drawn) | – | – | – | – | – | 7.8 | – |
| C=C/C=C\C(C)C(OC(N)=O)[C@@H](C)[C@H](O)[C@@H](C)C/C(C)=C\C(C)[C@@H](O)[C@@H](C)/C=C\C(O)C[C@@H]1OC(=O)C(C)=C[C@H]1C (stereo partly drawn) | – | – | – | – | – | 1.8 | – |
| C=C/C=C\C(C)C(OC(N)=O)[C@@H](C)[C@H](O)[C@@H](C)C/C(C)=C\C(C)[C@@H](O)[C@@H](C)/C=C\C(O)C[C@@H]1OC(=O)[C@H](C)[C@@H](O)[C@H]1C (stereo partly drawn) | 64 | 72 | 16 | >100 | 67 | 3.8 | 6 |
| C=C/C=C\C(C)C(OC(N)=O)[C@@H](C)[C@H](O)C(C)C/C(C)=C\C(C)[C@@H](OC(C)=O)[C@@H](C)/C=C\C(O)C[C@@H]1OC(=O)[C@H](C)[C@@H](OC(C)=O)[C@H]1C (stereo partly drawn) | – | – | – | – | – | 164 | – |
| C=C/C=C\[C@H](C)[C@H](OC(N)=O)[C@@H](C)[C@H](O)CC/C=C\C(C)[C@@H](O)[C@@H](C)/C=C\CC[C@@H]1O[C@@H](OC)[C@H](C)[C@@H](OCOC)[C@@H]1C (stereo partly drawn) | 19 | 4700 | 3400 | 11 | 15000 | – | – |
| C=C/C=C\C(C)C(OC(N)=O)[C@@H](C)[C@H](OC(C)=O)C(C)C/C(C)=C\C(C)[C@@H](O)[C@@H](C)/C=C\C(O)C[C@@H]1OC(=O)[C@H](C)[C@@H](OC(C)=O)[C@H]1C (stereo partly drawn) | – | – | – | – | – | 524 | – |
| C=C/C=C\[C@H](C)[C@H](OC(N)=O)[C@@H](C)[C@H](O)CC/C=C\C(C)[C@@H](O)[C@@H](C)/C=C\CC[C@@H]1OC(=O)[C@H](C)[C@@H](OCOC)[C@@H]1C (stereo partly drawn) | 57 | 650 | 870 | 27 | 1800 | – | – |
| C=C/C=C\C(C)C(OC(N)=O)[C@@H](C)[C@H](O)[C@@H](C)C/C(C)=C\C(C)[C@@H](O)[C@@H](C)/C=C\CC[C@@H]1OC(=O)C=C[C@H]1C (stereo partly drawn) | – | – | – | – | – | 11.4 | – |
| C=C/C=C\C(C)C(OC(N)=O)[C@@H](C)[C@H](O)CC/C(C)=C\C(C)[C@@H](O)[C@@H](C)/C=C\C(O)C[C@@H]1OC(=O)[C@H](C)[C@@H](O)[C@H]1C (stereo partly drawn) | – | – | – | – | – | – | 10 |
| CCCCCC[C@H](OC(N)=O)[C@@H](C)[C@H](O)CC/C=C\C(C)[C@@H](O)[C@@H](C)/C=C\CC[C@@H]1O[C@@H](OC)[C@H](C)[C@@H](OCOC)[C@@H]1C (stereo partly drawn) | 9 | 29000 | 24000 | 6 | > 50000 | – | – |
| C=C/C=C\C(C)C(OC(N)=O)[C@@H](C)[C@H](O)C(C)C/C(C)=C\C(C)[C@@H](O)[C@@H](C)/C=C\C(C[C@@H]1OC(=O)[C@H](C)[C@@H](O)[C@H]1C)OC(C)=O (stereo partly drawn) | – | – | – | – | – | 0.8 | – |
| C=C/C=C\[C@H](C)[C@H](OC(N)=O)[C@@H](C)[C@H](O)CC/C=C\C(C)[C@@H](O)[C@@H](C)/C=C\CC[C@@H]1OC(=O)[C@H](C)[C@@H](O)[C@@H]1C (stereo partly drawn) | 21 | 5200 | 2100 | 11 | 7500 | – | – |
| CC(=O)O[C@H]1C(=O)[C@@]2(C)[C@H]([C@H](OC(=O)c3ccccc3)[C@]3(O)C[C@H](OC(=O)[C@H](O)[C@@H](NC(=O)c4ccccc4)c4ccccc4)C(C)=C1C3(C)C)[C@]1(OC(C)=O)CO[C@@H]1C[C@@H]2O [PACLITAXEL] | 37 | 9.2 | 2.4 | 100 | 15 | 1.4 | – |
| C=C/C=C\C(C)C(OC(N)=O)[C@@H](C)[C@H](O)C(C)C/C(C)=C\C(C)[C@@H](O)[C@@H](C)/C=C\C(O)C[C@@H]1OC(=O)[C@H](C)[C@@H](OC(C)=O)[C@H]1C (stereo partly drawn) | – | – | – | – | – | 3.8 | – |
| COCO[C@H]1[C@@H](C)[C@H](CC/C=C\[C@H](C)[C@H](O)[C@@H](C)/C=C\CC[C@@H](O)[C@H](C)COC(N)=O)OC(=O)[C@@H]1C | 13 | > 50000 | 30000 | <5 | > 50000 | – | – |
| C=C/C=C\C(C)C(OC(N)=O)[C@@H](C)[C@H](O)[C@@H](C)C/C=C/C(C)[C@@H](O)[C@@H](C)/C=C\C(O)C[C@@H]1OC(=O)C(C)[C@@H](O)[C@H]1C (stereo partly drawn) | – | – | – | – | – | 485 | – |
| C=C/C=C\C(C)C(OC(N)=O)[C@@H](C)[C@H](O)C(C)C/C(C)=C\C(C)[C@@H](O)[C@@H](C)/C=C\C(C[C@@H]1OC(=O)[C@H](C)[C@@H](OC(C)=O)[C@H]1C)OC(C)=O (stereo partly drawn) | – | – | – | – | – | 0.8 | – |
| C=C/C=C\[C@H](C)[C@H](OC(N)=O)[C@@H](C)[C@H](O)[C@@H](C)C/C(C)=C\[C@H](C)[C@@H](O)[C@@H](C)/C=C\[C@@H](O)C[C@@H]1OC(=O)[C@H](C)[C@@H](O)[C@H]1C [DISERMOLIDE] | 32 | 1500 | 2600 | 14 | 3000 | – | – |
